Test results published in ChEMBL document CHEMBL4118021, “Studies of TAK1-centered polypharmacology with novel covalent TAK1 inhibitors” (Bioorg Med Chem, 2017).
Activity calls are given as the source filed them.

Key:
[1] = biological target: Dual specificity mitogen-activated protein kinase kinase 1 (Homo sapiens) (UniProt Q02750); experiment: Inhibition of full length human MEK1 (1 to 393 residues) expressed in mammalian expression system assessed as enzyme activity at 1 uM by KINOMEScan assay relative to control; set-up: scale not given: the % may be the effect or the level left
How it was run: (§1)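 In vitro ATP-site competition binding assay (KinomeScan) across a panel of 456 kinases. Compound was tested at 1 and 10 μM. The read-out is the binding inhibition score relative to control.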

[2] = biological target: BMP-2-inducible protein kinase (Homo sapiens) (UniProt Q9NSY1); experiment: Inhibition of human BIKE (34 to 329 residues) expressed in bacterial expression system assessed as enzyme activity at 1 uM by KINOMEScan assay relative to control; set-up: scale not given: the % may be the effect or the level left; how it was run: as §1
Sequence of BMP-2-inducible protein kinase (Homo sapiens) (Q9NSY1 whole entry, looked up, the tested form may be a part): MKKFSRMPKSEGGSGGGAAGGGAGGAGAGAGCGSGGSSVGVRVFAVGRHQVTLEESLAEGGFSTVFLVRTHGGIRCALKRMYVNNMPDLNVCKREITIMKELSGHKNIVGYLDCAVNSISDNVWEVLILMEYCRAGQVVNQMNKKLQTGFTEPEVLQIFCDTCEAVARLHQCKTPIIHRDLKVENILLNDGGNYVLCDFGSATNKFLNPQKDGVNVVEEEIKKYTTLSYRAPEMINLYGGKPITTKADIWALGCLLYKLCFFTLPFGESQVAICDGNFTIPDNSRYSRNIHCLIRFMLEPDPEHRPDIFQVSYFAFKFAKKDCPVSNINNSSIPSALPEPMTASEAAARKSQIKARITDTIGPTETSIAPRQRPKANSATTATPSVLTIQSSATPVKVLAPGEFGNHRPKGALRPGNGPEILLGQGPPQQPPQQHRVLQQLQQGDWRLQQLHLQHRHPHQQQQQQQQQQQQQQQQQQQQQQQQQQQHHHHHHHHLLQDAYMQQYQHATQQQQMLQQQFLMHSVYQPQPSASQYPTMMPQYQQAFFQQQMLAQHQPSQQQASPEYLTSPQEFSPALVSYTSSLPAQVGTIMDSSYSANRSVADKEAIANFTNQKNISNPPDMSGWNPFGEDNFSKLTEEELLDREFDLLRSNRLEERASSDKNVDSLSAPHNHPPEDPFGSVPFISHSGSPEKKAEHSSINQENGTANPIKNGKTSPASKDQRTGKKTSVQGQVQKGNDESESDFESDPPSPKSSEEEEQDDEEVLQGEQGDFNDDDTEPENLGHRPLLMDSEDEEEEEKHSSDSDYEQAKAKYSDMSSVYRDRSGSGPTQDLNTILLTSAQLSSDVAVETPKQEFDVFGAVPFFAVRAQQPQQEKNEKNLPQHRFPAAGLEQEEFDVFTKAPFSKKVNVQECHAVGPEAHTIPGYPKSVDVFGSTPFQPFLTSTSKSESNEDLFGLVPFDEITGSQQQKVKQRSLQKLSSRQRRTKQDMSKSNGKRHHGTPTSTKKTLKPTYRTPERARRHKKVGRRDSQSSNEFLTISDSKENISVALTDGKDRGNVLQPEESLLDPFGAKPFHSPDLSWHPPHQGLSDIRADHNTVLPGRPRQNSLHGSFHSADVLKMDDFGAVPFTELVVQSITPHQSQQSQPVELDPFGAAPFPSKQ

[3] = biological target: BMP-2-inducible protein kinase (Homo sapiens) (UniProt Q9NSY1); experiment: Inhibition of human BIKE (34 to 329 residues) expressed in bacterial expression system assessed as enzyme activity at 10 uM by KINOMEScan assay relative to control; set-up: scale not given: the % may be the effect or the level left; how it was run: as §1
[4] = biological target: Phosphatidylinositol 4-phosphate 3-kinase C2 domain-containing subunit beta (Homo sapiens) (UniProt O00750); experiment: Inhibition of PIK3C2B in human SKCO1 cells at 1 uM after 4 hrs using biotin labeled VIFKCGDDLRQDMLTLQMIR probe by mass-spectrometric analysis relative to control; type: cell-based
[5] = biological target: TGF-beta receptor type-2 (Homo sapiens) (UniProt P37173); experiment: Inhibition of human TGFBR2 (218 to 567 residues) expressed in bacterial expression system assessed as enzyme activity at 1 uM by KINOMEScan assay relative to control; set-up: scale not given: the % may be the effect or the level left
How it was run: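 In vitro ATP-site competition binding assay across a panel of 456 kinases, with compound tested at 1 and 10 μM.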

[6] = biological target: Aldehyde dehydrogenase family 3 member A2 (Homo sapiens) (UniProt P51648); experiment: Binding affinity to ALDH3A2 in human NCI-H23 cells at 1 uM by mass spectrometry based pull down assay; type: cell-based
[7] = biological target: Tyrosine-protein kinase Yes (Homo sapiens) (UniProt P07947); experiment: Binding affinity to YES1 in human NCI-H23 cells at 1 uM by mass spectrometry based pull down assay; type: cell-based
[8] = biological target: Glucose-6-phosphate isomerase (Homo sapiens) (UniProt P06744); experiment: Binding affinity to GPI in human NCI-H358 cells at 1 uM by mass spectrometry based pull down assay; type: cell-based
[9] = biological target: Aldehyde dehydrogenase X, mitochondrial (Homo sapiens) (UniProt P30837); experiment: Binding affinity to ALDH1B1 in human NCI-H23 cells at 1 uM by mass spectrometry based pull down assay; type: cell-based
How it was run: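 NCI-H23 or NCI-H358 cells were grown and lysed. Lysates were incubated overnight at 4 °C with 1 μM biotinylated covalent probe or DMSO, then pulled down on streptavidin beads. Proteins were run on polyacrylamide gels and stained with Coomassie. Bands were excised, digested and identified by mass spectrometry.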

[10] = biological target: Deaminated glutathione amidase (Homo sapiens) (UniProt Q86X76); experiment: Binding affinity to NIT1 in human NCI-H358 cells at 1 uM by mass spectrometry based pull down assay; type: cell-based
Sequence of Deaminated glutathione amidase (Homo sapiens) (Q86X76 whole entry): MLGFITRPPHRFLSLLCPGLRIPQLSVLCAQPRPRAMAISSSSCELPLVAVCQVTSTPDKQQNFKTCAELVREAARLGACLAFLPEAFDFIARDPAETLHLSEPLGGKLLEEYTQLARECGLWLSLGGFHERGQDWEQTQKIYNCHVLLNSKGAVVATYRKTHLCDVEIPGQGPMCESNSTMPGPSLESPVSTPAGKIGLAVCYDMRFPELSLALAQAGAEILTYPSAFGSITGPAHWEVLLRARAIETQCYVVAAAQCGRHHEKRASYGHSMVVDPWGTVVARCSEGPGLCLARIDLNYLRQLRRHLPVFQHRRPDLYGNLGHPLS

[11] = biological target: Vesicle-trafficking protein SEC22b (Homo sapiens) (UniProt O75396); experiment: Binding affinity to SEC22B in human NCI-H358 cells at 1 uM by mass spectrometry based pull down assay; type: cell-based
Sequence of Vesicle-trafficking protein SEC22b (Homo sapiens) (O75396 whole entry): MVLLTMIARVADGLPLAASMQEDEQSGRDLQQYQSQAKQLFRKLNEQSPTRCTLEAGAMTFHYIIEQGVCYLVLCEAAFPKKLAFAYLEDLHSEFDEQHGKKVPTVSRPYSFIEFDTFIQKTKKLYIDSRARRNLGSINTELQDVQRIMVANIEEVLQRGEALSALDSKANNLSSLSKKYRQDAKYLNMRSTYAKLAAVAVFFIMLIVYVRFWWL

[12] = biological target: Kinesin-like protein KIF1A (Homo sapiens) (UniProt Q12756); experiment: Binding affinity to KIF1A in human NCI-H23 cells at 1 uM by mass spectrometry based pull down assay; type: cell-based
[13] = biological target: Nuclear pore complex protein Nup155 (Homo sapiens) (UniProt O75694); experiment: Binding affinity to NUP155 in human NCI-H23 cells at 1 uM by mass spectrometry based pull down assay; type: cell-based
Sequence of Nuclear pore complex protein Nup155 (Homo sapiens) (O75694 whole entry, one chain of several): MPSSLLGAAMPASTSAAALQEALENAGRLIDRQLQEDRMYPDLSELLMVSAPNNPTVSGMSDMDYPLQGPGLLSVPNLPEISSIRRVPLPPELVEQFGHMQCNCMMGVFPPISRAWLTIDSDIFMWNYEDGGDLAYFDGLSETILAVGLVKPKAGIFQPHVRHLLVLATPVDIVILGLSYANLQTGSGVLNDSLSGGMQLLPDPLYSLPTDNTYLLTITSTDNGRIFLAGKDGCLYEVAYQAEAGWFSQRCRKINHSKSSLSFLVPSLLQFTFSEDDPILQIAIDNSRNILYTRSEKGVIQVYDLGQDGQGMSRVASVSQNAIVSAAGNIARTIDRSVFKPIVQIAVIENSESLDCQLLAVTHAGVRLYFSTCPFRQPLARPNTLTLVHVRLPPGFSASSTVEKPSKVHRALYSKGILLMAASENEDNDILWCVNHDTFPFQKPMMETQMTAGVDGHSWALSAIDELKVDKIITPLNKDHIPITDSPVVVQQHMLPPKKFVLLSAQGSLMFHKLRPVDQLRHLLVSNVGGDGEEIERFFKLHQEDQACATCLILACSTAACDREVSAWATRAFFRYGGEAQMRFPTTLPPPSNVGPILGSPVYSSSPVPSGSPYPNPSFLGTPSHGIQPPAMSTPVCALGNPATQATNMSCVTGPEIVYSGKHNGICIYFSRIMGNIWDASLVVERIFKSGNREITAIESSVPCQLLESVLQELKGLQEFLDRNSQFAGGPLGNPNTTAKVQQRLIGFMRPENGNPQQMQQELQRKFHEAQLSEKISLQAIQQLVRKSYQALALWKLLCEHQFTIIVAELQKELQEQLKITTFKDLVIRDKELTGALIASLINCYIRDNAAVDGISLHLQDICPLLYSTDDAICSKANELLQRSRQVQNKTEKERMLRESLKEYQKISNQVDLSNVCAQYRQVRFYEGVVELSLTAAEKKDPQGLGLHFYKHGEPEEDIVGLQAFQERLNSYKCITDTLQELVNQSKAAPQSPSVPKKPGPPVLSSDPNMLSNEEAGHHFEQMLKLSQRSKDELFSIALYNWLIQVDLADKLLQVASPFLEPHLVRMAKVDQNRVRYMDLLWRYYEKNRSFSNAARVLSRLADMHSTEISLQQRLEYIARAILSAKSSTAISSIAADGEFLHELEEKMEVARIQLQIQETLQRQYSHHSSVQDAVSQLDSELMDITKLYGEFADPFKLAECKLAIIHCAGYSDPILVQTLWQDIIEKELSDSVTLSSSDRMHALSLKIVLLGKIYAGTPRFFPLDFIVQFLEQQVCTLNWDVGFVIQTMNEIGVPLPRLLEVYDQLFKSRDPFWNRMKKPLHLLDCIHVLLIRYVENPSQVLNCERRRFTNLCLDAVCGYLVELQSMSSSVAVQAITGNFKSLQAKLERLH

[14] = biological target: DNA mismatch repair protein Msh2 (Homo sapiens) (UniProt P43246); experiment: Binding affinity to MSH2 in human NCI-H358 cells at 1 uM by mass spectrometry based pull down assay; type: cell-based
[15] = biological target: Large ribosomal subunit protein bL12m (Homo sapiens) (UniProt P52815); experiment: Binding affinity to MRPL12 in human NCI-H358 cells at 1 uM by mass spectrometry based pull down assay; type: cell-based
[16] = biological target: Phosphoinositide 3-kinase regulatory subunit 4 (Homo sapiens) (UniProt Q99570); experiment: Binding affinity to PIK3R4 in human NCI-H358 cells at 1 uM by mass spectrometry based pull down assay; type: cell-based
[17] = biological target: Protein arginine N-methyltransferase 5 (Homo sapiens) (UniProt O14744); experiment: Binding affinity to PRMT5 in human NCI-H358 cells at 1 uM by mass spectrometry based pull down assay; type: cell-based
[18] = biological target: Kinesin-like protein KIF15 (Homo sapiens) (UniProt Q9NS87); experiment: Binding affinity to KIF15 in human NCI-H358 cells at 1 uM by mass spectrometry based pull down assay; type: cell-based
[19] = biological target: Mitogen-activated protein kinase 3 (Homo sapiens) (UniProt P27361); experiment: Binding affinity to MAPK3 in human NCI-H23 cells at 1 uM by mass spectrometry based pull down assay; type: cell-based
[20] = biological target: tRNA (guanosine(18)-2'-O)-methyltransferase TARBP1 (Homo sapiens) (UniProt Q13395); experiment: Binding affinity to TARBP1 in human NCI-H358 cells at 1 uM by mass spectrometry based pull down assay; type: cell-based
[21] = biological target: Ubiquitin-associated protein 2-like (Homo sapiens) (UniProt Q14157); experiment: Binding affinity to UBAP2L in human NCI-H358 cells at 1 uM by mass spectrometry based pull down assay; type: cell-based
Sequence of Ubiquitin-associated protein 2-like (Homo sapiens) (Q14157 whole entry): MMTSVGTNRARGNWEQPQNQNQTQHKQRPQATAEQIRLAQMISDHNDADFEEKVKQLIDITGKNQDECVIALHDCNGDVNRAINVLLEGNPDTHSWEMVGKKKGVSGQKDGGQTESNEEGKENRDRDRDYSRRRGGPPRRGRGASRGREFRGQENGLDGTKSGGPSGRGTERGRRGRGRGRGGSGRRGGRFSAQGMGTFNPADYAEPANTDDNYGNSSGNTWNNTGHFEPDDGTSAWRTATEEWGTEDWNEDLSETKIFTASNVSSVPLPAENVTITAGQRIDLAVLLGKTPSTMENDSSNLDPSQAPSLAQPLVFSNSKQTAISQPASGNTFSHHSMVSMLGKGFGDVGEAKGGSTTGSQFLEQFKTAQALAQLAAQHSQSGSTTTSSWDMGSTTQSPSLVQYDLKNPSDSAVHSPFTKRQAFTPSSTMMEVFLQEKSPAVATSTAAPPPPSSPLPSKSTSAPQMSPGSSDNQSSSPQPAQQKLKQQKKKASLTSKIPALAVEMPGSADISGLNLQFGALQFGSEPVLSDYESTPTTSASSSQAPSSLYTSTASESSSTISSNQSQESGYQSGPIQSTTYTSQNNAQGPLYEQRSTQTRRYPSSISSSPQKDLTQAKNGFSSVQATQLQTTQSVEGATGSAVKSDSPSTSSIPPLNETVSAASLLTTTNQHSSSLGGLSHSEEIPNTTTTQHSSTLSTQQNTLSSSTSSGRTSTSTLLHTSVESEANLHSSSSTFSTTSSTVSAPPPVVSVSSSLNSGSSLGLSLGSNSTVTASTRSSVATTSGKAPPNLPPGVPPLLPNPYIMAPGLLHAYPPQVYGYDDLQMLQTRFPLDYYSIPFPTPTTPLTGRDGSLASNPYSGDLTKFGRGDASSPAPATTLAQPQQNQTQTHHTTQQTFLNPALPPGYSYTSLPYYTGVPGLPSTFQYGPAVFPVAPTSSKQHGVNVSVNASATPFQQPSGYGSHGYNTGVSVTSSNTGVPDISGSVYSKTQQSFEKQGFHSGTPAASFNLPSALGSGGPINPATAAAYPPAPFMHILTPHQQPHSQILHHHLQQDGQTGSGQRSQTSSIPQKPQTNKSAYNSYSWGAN

[22] = biological target: Moesin (Homo sapiens) (UniProt P26038); experiment: Binding affinity to MSN in human NCI-H358 cells at 1 uM by mass spectrometry based pull down assay; type: cell-based
[23] = biological target: 14-3-3 protein gamma (Homo sapiens) (UniProt P61981); experiment: Binding affinity to YWHAG in human NCI-H23 cells at 1 uM by mass spectrometry based pull down assay; type: cell-based
[24] = biological target: Protein transport protein Sec23A (Homo sapiens) (UniProt Q15436); experiment: Binding affinity to SEC23A in human NCI-H358 cells at 1 uM by mass spectrometry based pull down assay; type: cell-based
Sequence of Protein transport protein Sec23A (Homo sapiens) (Q15436 whole entry): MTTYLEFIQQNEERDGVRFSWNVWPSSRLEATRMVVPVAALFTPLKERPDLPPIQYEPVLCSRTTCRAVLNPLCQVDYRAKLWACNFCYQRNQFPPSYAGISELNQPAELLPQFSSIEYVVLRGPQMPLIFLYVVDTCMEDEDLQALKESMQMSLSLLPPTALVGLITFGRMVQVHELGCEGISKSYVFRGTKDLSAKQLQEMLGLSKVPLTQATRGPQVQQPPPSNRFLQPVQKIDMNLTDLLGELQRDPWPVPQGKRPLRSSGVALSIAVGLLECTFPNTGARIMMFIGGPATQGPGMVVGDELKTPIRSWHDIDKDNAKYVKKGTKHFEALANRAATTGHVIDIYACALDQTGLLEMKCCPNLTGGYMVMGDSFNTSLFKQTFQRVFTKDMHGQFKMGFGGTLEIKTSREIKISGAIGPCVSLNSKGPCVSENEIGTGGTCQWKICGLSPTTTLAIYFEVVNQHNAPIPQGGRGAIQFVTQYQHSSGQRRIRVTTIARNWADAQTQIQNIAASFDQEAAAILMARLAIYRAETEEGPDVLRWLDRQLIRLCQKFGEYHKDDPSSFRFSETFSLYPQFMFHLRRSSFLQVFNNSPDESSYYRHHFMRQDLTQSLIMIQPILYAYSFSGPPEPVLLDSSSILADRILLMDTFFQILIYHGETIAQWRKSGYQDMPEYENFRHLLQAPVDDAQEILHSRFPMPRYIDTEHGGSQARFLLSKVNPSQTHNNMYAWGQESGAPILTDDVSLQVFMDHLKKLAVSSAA

[25] = biological target: Phospholipid hydroperoxide glutathione peroxidase GPX4 (Homo sapiens) (UniProt P36969); experiment: Binding affinity to GPX4 in human NCI-H23 cells at 1 uM by mass spectrometry based pull down assay; type: cell-based
[26] = biological target: Thymidylate kinase (Homo sapiens) (UniProt P23919); experiment: Binding affinity to DTYMK in human NCI-H358 cells at 1 uM by mass spectrometry based pull down assay; type: cell-based
[27] = biological target: Ribonucleoside-diphosphate reductase large subunit (Homo sapiens) (UniProt P23921); experiment: Binding affinity to RRM1 in human NCI-H23 cells at 1 uM by mass spectrometry based pull down assay; type: cell-based
[28] = biological target: Tubulin alpha-1A chain (Homo sapiens) (UniProt Q71U36); experiment: Binding affinity to TUBA1A in human NCI-H23 cells at 1 uM by mass spectrometry based pull down assay; type: cell-based
[29] = biological target: Monofunctional C1-tetrahydrofolate synthase, mitochondrial (Homo sapiens) (UniProt Q6UB35); experiment: Binding affinity to MTHFD1L in human NCI-H358 cells at 1 uM by mass spectrometry based pull down assay; type: cell-based

COc1cc(O)c2c(c1)/C=C/C[C@H](O)[C@H](O)C(=O)/C=C\C[C@H](C)OC2=O
3.8%: Activity [3] | Activity [5]
68%: Activity [2]
8.3%: inhibition [4]
0.65%: Activity [1]

C=CC(=O)Nc1ccccc1Nc1nc(Nc2ccc(N3CCN(CCOCCOCCOCCNC(=O)CCCC[C@@H]4SC[C@@H]5NC(=O)N[C@@H]54)CC3)cc2)ncc1Cl
active: Activity [6] | Activity [7] | Activity [8] | Activity [9] | Activity [10] | Activity [11] | Activity [12] | Activity [13] | Activity [14] | Activity [15] | Activity [16] | Activity [17] | Activity [18] | Activity [19] | Activity [20] | Activity [21] | Activity [22] | Activity [23] | Activity [24] | Activity [25] | Activity [26] | Activity [27] | Activity [28] | Activity [29]
